Assay results pooled from the literature.
Lines come from different studies, so protocols differ.
ABL1: Tyrosine-protein kinase ABL1 (ABL1, Homo sapiens, UniProt P00519)

SMILES | target | assay | setting | endpoint | value
Cn1cncc1[C@](O)(COc1ccc(C#N)cc1-c1ccc(OC(F)(F)F)cc1)c1ccc(C#N)cc1 | Tyrosine-protein kinase ABL1, phosphorylated (ABL1, Homo sapiens, UniProt P00519) | cell-free assay, competition with immobilised ligand | 1 µM | remaining binding | 100%
Cn1cc(-c2cc(F)cc(N3CCn4c(cc5c4CCCC5)C3=O)c2CO)cc(Nc2ccc(N3CCN(C4COC4)CC3)cn2)c1=O | Tyrosine-protein kinase ABL1 (ABL1, Homo sapiens, UniProt P00519, Y253F) | enzyme activity, inhibitor | 0.1 µM | inhibition | 3%
C#Cc1n[nH]c2c(-c3cn(C(C)c4ccccn4)c(=O)[nH]c3=O)cc(F)cc12 (stereo not shown) | ABL1 | enzyme activity, inhibitor | 1 µM | inhibition | -8.5%
O=c1[nH]c2ccccc2n1C1CCN(Cc2ccc(-c3[nH]c4cc5ncnc5cc4nc3-c3ccccc3)cc2)CC1 | ABL1 | cell-free assay | 0.5 µM | remaining signal | 98.2%
Cc1ncc(C)n2nc(/C=C/c3nc(N4CCCC4)cc(N4CCOCC4)n3)nc12 | ABL1 | enzyme activity, inhibitor | 10 µM | inhibition | 14%
Cn1cc(-c2cccc(N3CCc4c(sc5c4CC(C)(C)C5)C3=O)c2CO)cc(Nc2ccncn2)c1=O | ABL1 | enzyme activity, inhibitor | 1 µM | inhibition | -1%
N#CC1(c2ccccn2)CCN(Cc2cc(C(=O)O)c(=O)n3ccccc23)CC1 | Tyrosine-protein kinase ABL1, phosphorylated (ABL1, Homo sapiens, UniProt P00519, F317L) | cell-free assay, competition with immobilised ligand | 1 µM | remaining binding | 84%
Nc1ncc(-c2nc(N3CCOCC3)nc(N3CCOCC3)n2)c(C(F)F)n1 | Tyrosine-protein kinase ABL1, non-phosphorylated (ABL1, Homo sapiens, UniProt P00519, F317I) | binding, competition with immobilised ligand | 10 µM | remaining binding | 84%
C#Cc1n[nH]c2c(-c3cn([C@@H](C)c4ccccc4)c(=O)[nH]c3=O)cc(F)cc12 | ABL1 | enzyme activity, inhibitor | 0.1 µM | inhibition | -2.2%
Cc1nn(C)cc1-c1nc2c(N3CCN(Cc4ccc(Cl)cc4)CC3)c(Cl)cnc2[nH]1 | Tyrosine-protein kinase ABL1, phosphorylated (ABL1, Homo sapiens, UniProt P00519, Q252H) | binding, competition with immobilised ligand | 1 µM | remaining binding | 84%
